Assay outcomes deposited in PubChem BioAssay by several laboratories.
Myeloid diff 2 = compounds promoting myeloid differentiation; calls only at 10 µM; AID 624256; 360,000 compounds, 1% hits; ER-HoxA9 myeloid progenitors, lysozyme-GFP differentiation, flow cytometry;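 active means normalized GFP-positive differentiation at or above the plate's own cutoff, the solvent-only control mean plus 3 SD; inconclusive means no clear call, values can overlap the other calls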;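 further: cells exposed to compound for four days before flow analysis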
Exocytosis inh = blocks lytic granule exocytosis. inhibition, % at 10 µM. 360,000 compounds, 0.66% hits. TALL-104 LAMP-1 surface exposure, flow cytometry; cells stimulated with thapsigargin and PMA;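 active means inhibition above about 55%, limit read from the data; inconclusive means no clear call, values can overlap the other calls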
SENP1 inh = SENP1 (human) catalytic domain inhibition; Q9P0U3; recombinant SENP1 catalytic domain, CyPet-SUMO1-YPet FRET cleavage; inhibition, % at 10 µM; 360,000 compounds, 0.21% hits; AID 624204;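 active means inhibition at least 30% at 10 µM, raw YFP signal under a set limit, fluorescence ratio 0.5 to 1.5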;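 further: 0% = enzyme with DMSO and 100% = no enzyme wells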
Target sequence (Q9P0U3 419-644 limits assumed): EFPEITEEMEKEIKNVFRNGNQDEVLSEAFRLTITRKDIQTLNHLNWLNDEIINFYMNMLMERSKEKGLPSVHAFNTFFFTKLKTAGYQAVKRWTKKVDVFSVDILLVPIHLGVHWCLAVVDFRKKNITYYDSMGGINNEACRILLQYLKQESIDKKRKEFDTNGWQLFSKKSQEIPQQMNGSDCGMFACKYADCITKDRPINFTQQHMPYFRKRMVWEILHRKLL
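Controls: no-enzyme wells low, DMSO-plus-enzyme wells high control. Test system: human recombinant His6-tagged SENP1 catalytic domain enzyme. Reagent: SFCypet-SUMO1-SFYpet FRET protein substrate, 25 nM final. Doses: one dose per compound, 10 µM, 0.5% DMSO. Detection: FRET, CFP and YFP emission. Timing: 50 min reaction at room temperature.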
DSG3 Ab inh = inhibitors of pemphigus antibody binding to human desmoglein-3 | 310,000 compounds, 0.48% hits | DSG3-coupled beads, scFv-anti-DSG3-GFP binding, flow cytometry; hits give low values | P32926 | binding (percent of control), % at 10 µM | AID 588358;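 active means binding more than 3 SD below its plate's average and above zero; inconclusive means below that plate limit but binding exactly zero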;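 further: hits lower antibody fragment binding to DSG3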
HNF4A DNA FP = change in binding of human HNF4 alpha to DNA | P41235 | HNF4a-FITC DNA binding, fluorescence polarization, 1 h | activity change, % at 10 µM | 360,000 compounds, 0.3% hits; in the data active means activity change above about 30%, passing the limit was not always enough
H9c2 protect = myocardial damage modulation in H9c2 cells; H9c2 cardiomyocytes, H2O2 injury protection, ATPLite, 2 h; protection from H2O2 cell death, % at 20 µM; 360,000 compounds, 0.63% hits;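 active means compounds giving at least 50% protection of heart cells from peroxide-induced death in the single-dose screen, raw or plate-pattern-corrected value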;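 further: 0% = DMSO wells with peroxide and 100% = DMSO wells without peroxide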
Active calls of the source: *; i = inactive; u = inconclusive; x = no result given; + = active, no number. An excerpt weighted towards active compounds, which were near 3% of everything screened.

SMILES	Myeloid diff 2	Exocytosis inh	SENP1 inh	DSG3 Ab inh	HNF4A DNA FP	H9c2 protect
COc1ccc(OCC(=O)O/N=C(\N)c2ccc(OC)cc2)cc1	i	-0.1	2.5	102.6	4.4	-17.2
CCn1c(SCC(=O)Nc2ccc3c(c2)c2ccccc2n3CC)nnc1-c1ccco1	i	2.4	10.1	91.1	-29.5	1.4
c1ccc(CNc2c3c(nc4ncnn24)CCC3)cc1	i	-8.5	2.5	101.3	62.8*	-3.6
COc1ccc(N2CC(O)=C(c3nc(-c4ccccc4)cs3)C2=N)cc1	i	-1.9	-2.2	43.0*	0.5	-0.4
CCC(=O)c1cn(/C(=C\C(=O)OC(C)(C)C)CCC(OC)OC)cc1CC	+	9.5	0.1	100.2	2.1	-2.1
COc1ccc(CCn2c(=O)c3cccnc3n(Cc3ccc([N+](=O)[O-])cc3)c2=O)cc1OC	i	7.1	3.1	99.2	-2.7	55.7*
COc1cn(-c2ccccc2)nc1C(=O)Nc1ccc(C)cc1	i	28.9	0.3	108.9	1.1	-8.6
CC1(C(=O)Nc2ccc3nc[nH]c3c2)CCN1C(=O)C1(c2ccccc2)CCCC1 (centres undefined)	i	25.5	0.8	x	2.2	5.0
CSC(SC)=C(C#N)C(=O)c1ccccc1	i	56.1*	1.7	96.9	2.9	1.8
O=C(O)COCC(=O)N1CCCN(c2ccc(C(F)(F)F)cn2)CC1	+	-9.2	1.5	126.4	5.0	-1.0
CCN1C(=O)[C@H]2[C@@H](c3ccc(-c4ccc(OC)cc4)c(OC)c3)N3CCCC[C@@]3(C(=O)OC)[C@H]2C1=O	i	-13.7	-0.4	99.1	2.1	0.2
Cc1cc(C(=O)Nc2ccc(C#N)cc2)on1	i	-8.6	0.6	101.1	1.8	-0.8
CCC1CN(S(=O)(=O)c2ccc3c(c2)NC(=O)CC(=O)N3)c2cc(Cl)ccc2O1 (centres undefined)	i	1.5	-0.3	107.9	0.4	65.5*
O=C(CN1C(=O)NC(Cc2ccccc2)C1=O)Nc1ccccc1OC(F)F (centres undefined)	i	-1.5	0.1	107.8	-0.4	-1.4
COc1cc(OC)cc(C(=O)N2CCC(n3c(C)nc4cc(F)ccc43)CC2)c1	+	0.7	-4.4	x	2.1	13.5
Cn1nc(-c2ccc(Cl)cc2)c2cc(C(=O)N3CCN(c4ccccn4)CC3)sc21	+	2.4	4.9	-3.6*	3.7	-8.8
COC(=O)[C@]12CCCCC=C1N(Cc1ccccc1)C(=O)[C@H](CC(=O)NCCCN1CCCC1=O)C2	i	6.0	3.2	x	-1.6	x
CCOc1ccc(-n2c(C)c(C(C)=O)c3cc(OC(C)=O)ccc32)cc1	i	46.0	-0.7	97.4	-1.2	50.1*
O=S(=O)(c1ccccc1)c1nnn2c1nc(NC1CCN(Cc3ccccc3)CC1)c1ccccc12	+	26.6	-8.1	106.4	3.1	-11.2
O=[N+]([O-])c1ccc(NN=Cc2cccc3ccccc23)nc1	i	-2.3	-33.0	124.5	35.4*	-0.7
Cc1ccc(S(=O)(=O)N2C(=O)CCC2C(N)=O)cc1 (centres undefined)	i	9.3	-2.5	109.8	3.0	-0.4
CC(=O)Nc1cccc(C(=O)/C=C/c2ccc(N(C)C)cc2)c1	u	22.8	-28.5	x	83.1*	-3.0
CCOc1c(Br)cc(C(=O)N2CCCN(C)CC2)cc1OC	i	-10.0	0.4	97.4	3.4	2.9
CCn1c(N)c(C(=O)NCC2CCCO2)sc1=S (centres undefined)	i	-0.6	1.8	105.5	-0.2	7.7
COc1ccc(Cl)cc1NC(=O)NC(C)c1ccncc1 (centres undefined)	i	4.1	2.5	111.5	-0.5	-2.5
SMILES	Myeloid diff 2	Exocytosis inh	SENP1 inh	DSG3 Ab inh	HNF4A DNA FP	H9c2 protect
C1=C2C[N+]3(CCCC3)CC2Cc2ccc3ccccc3c21 (centres undefined)	+	-6.1	0.4	105.9	2.2	2.8
Cc1ccc(S(=O)(=O)N2CCC(=O)N([C@H](COCc3ccc(C(F)(F)F)cc3)C(C)C)CC2)cc1	i	8.3	-2.0	x	-0.9	x
O=C1c2ccc(-c3ccc(F)cc3OCc3ccccc3)cc2S(=O)(=O)c2cccc(C(=O)N3CCN(c4ncc(Br)cn4)CC3)c21	i	2.8	16.1	89.0*	-1.5	0.6
CC(C)CN(C)C(=O)CC1C(=O)NCCN1C (centres undefined)	i	2.7	-1.3	99.4	-1.8	3.6
Nc1[nH]c(C(=O)c2ccccc2)c(-c2cccnc2)c1C(=O)NC1CCCCC1	i	-5.9	-0.1	x	-3.9	x
CCc1ccc(NC(=O)c2c(C(=O)Nc3ccccc3)sc3nc(C)cc(=O)n23)cc1	i	6.6	2.4	95.4	2.0	3.0
CCOC(=O)[C@]12CCCC=C1N(CCC1=CCCCC1)C(=O)[C@H](CC(=O)NCC13CC4CC(CC(C4)C1)C3)C2	i	5.3	1.4	x	-0.4	x
O=C(Cn1sc2ccccc2c1=O)Nc1ccc(Cl)cc1	i	51.0	-23.3	71.7*	2.3	-34.6
Cc1sc2nc3c4ccccc4c(NCc4ccco4)nn3c(=O)c2c1C	+	0.2	-54.1	89.7	-0.9	20.8
O=C(O)C(CCc1ccccc1)N1CCOCC1 (centres undefined)	i	-2.2	0.1	108.2	-1.8	2.5
CN1C/C(=C/c2ccncc2)C(=O)/C(=C/c2ccncc2)C1	i	-6.4	0.5	x	-0.3	-1.2
COc1ccc(-c2cnc3c(NC(C)=O)cc(-c4ccsc4)cn23)cc1OC	+	7.7	-24.8	x	17.4	31.7
COC(=O)Cn1cc(/C=C/c2cc[n+](C)cc2)c2ccccc21	+	-2.5	-36.8	160.4	91.6	8.0
CCOCCCNc1nc2c(C)cccn2c(=O)c1/C=C1\SC(=S)N(CC(C)C)C1=O	+	-2.0	91.8	172.4	57.4*	-13.0
COc1ccc(CN2CCNC(=O)C2CC(=O)N(C)C2CCCCC2)cc1OC (centres undefined)	i	19.4	-3.5	97.2	0.5	4.3
Cc1cc2nc3s/c(=C/c4ccc(-c5ccccc5C(=O)O)o4)c(=O)n3c2cc1C	+	22.6	-23.9	343.4	77.6	2.9
O=C(CO)C(O)C(O)C(O)CO (centres undefined)	+	-1.2	-0.3	x	2.2	8.6
CCOc1ccc(-n2c(=O)c3sccc3n(Cc3cccc([N+](=O)[O-])c3)c2=O)cc1	i	19.5	4.4	100.1	-0.4	4.2
Cc1cc(NCC(=O)Nc2ccc(C)c(S(=O)(=O)N3CCOCC3)c2)ccc1Br	i	0.2	1.2	107.5	2.1	-7.3
COc1ccc(C(=O)CC(Nc2ccc([N+](=O)[O-])cc2)c2ccc(Cl)cc2)cc1 (centres undefined)	+	-4.5	-2.7	96.3	-1.0	-4.5
O=C(O)CSCCOc1ccc(OCCSCC(=O)O)cc1	i	-4.2	0.4	x	1.4	6.9
